Source: PubChem (Broad Institute)
FN deposition inh = fibronectin deposition inhibition | 350,000 tested, 0.086% active | AH1F fibroblasts, Alexa488-fibronectin deposition fluorescence, overnight | inhibition, % at 12.6 µM;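 active = mean inhibition across replicates of 30% or more, regardless of how many single replicates reach that level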;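 note: positive control wells lacked labelled fibronectin entirely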
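Assay system: AH1F fibroblasts assembling fluorescent fibronectin matrix; Amount: 10000 AH1F cells per well; Buffer or medium: DMEM, 2% serum; Probe or stimulus: Alexa488-fibronectin, 24 nM final in well; Doses: single compound dose, delivered by pin transfer; Incubation: 1 h adhesion, overnight exposure; Measured by: fluorescence 485/525 nm; Read-out: fibronectin deposition inhibition.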
Glyco luc inh = blocks N-linked glycosylation in D54 reporter cells. D54 ERlucT glycosylation luciferase reporter, 24 h; percent of 100 nM tunicamycin response. reporter increase, % at 12.5 µM. 360,000 tested, 0.23% active. AID 588692;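 active = mean luciferase reporter signal, scaled so untreated is 0 and the glycosylation-blocking control 100, at or above a set limit in every replicate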;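 note: luciferase carries N-glycosylation sites so blocking glycosylation raises the light; 0% = median of neutral control wells and 100% = median of 100 nM tunicamycin wells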
PAX8 reporter = inhibitors of PAX8 transcriptional activity in RMG-I cells. RMG-I TPO-luciferase reporter, SteadyGlo, 24 h. inhibition, % at 12.6 µM. 360,000 tested, 1.2% active. AID 652154;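 active = mean replicate inhibition at least 60% with every replicate also reaching 60%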;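 note: luciferase light reporting Pax8 driven TPO promoter activity; plate controls were median of neutral control wells for no effect and mitoxantrone controls for full effect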
MLL AF4-AF9 inh = MLL-AF4/AF9 protein interaction inhibition; inhibition, % at 10 µM; AlphaScreen, biotin-AF4 peptide binding to FLAG-AF9; AID 651704; P42568; 350,000 tested, 0.47% active;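 active = every replicate reaching a set inhibition limit, whatever the replicate mean, cut at about 25% in these data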;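 note: 0% = plate neutral control median and 100% = total signal loss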
Target sequence (P42568 whole entry, looked up): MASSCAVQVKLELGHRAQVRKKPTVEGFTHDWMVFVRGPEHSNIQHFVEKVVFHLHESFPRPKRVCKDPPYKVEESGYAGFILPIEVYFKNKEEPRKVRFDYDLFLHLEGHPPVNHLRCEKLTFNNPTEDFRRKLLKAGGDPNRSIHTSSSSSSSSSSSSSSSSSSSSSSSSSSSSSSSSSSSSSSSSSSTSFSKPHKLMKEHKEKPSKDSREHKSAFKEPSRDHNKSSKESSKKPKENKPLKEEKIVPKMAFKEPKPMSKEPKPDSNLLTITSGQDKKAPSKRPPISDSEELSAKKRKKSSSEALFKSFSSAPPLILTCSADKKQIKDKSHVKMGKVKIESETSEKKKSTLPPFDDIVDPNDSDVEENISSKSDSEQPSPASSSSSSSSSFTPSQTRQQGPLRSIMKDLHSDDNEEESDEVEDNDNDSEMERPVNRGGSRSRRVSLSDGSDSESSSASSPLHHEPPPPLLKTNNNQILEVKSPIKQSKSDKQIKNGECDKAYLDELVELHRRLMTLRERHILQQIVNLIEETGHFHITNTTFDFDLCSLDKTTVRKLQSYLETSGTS
EWS-Fli block = blocks EWS/Fli oncoprotein-driven transcription; A673 NR0B1-luciferase reporter, viability-normalised; inhibition, % at 12.6 µM; 350,000 tested, 0.67% active; AID 651661;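 active = mean inhibition of at least 50% after viability correction, with every replicate also passing that limit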;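 note: firefly luciferase signal divided by Alamar Blue viability fluorescence both relative to DMSO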
Env fusion inh = inhibitors of HIV Env-mediated cell fusion; inhibition, % at 12.3 µM; AID 651610; 360,000 tested, 1.1% active; HeLa-JRFL Env/CEM21 cell fusion, luciferase;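 active = mean replicate inhibition score of at least 50 and every replicate individually at or above 50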;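 note: 0% = plate neutral controls and 100% = maraviroc near 300 nM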
Numbers without * were called inactive; i = inactive; ? = inconclusive; / = no result given; [ ] = remark or other dose. Only some compounds are listed: those with a hit (about 2.5% of all), similar ones and a draw of the others.

SMILES | FN deposition inh | Glyco luc inh | PAX8 reporter | MLL AF4-AF9 inh | EWS-Fli block | Env fusion inh
Cc1ccc(S(=O)(=O)Nc2ccc3c(c2)C(=O)N([C@@H](C)CO)C[C@H](C)[C@@H](CN(C)Cc2ccncc2)OCCCC[C@@H](C)O3)cc1 | -5 | / | -8 | 1 | 24 | -67[16.7 µM]
COc1ccc(OC)c(NC2=C(Cl)C(=O)N(Cc3ccccc3)C2=O)c1 | -1 | 6 | 18 | 27* | 5 | -1
O=C(O)/C=C\C(=O)NCc1ccccc1 | -1 | -1 | -2 | / | / | -117
CCC(OC(=O)c1ccc(S(C)(=O)=O)c([N+](=O)[O-])c1)C(=O)NC1C2CC3CC(C2)CC1C3 (stereo not drawn) | / | -15 | 94* | -3 | 47 | -108
C[C@@H]1CCCCO[C@H](CN(C)Cc2ccccc2)[C@H](C)CN([C@H](C)CO)C(=O)c2cc(NS(=O)(=O)c3ccccc3)ccc2O1 | / | / | -8 | 2 | -7 | -13[16.7 µM]
CC1CCN(c2c(NCc3ccc(C(=O)N4CCc5ccccc54)cc3)c(=O)c2=O)CC1 | -8 | 8 | 23 | -2 | 53* | 28
C[n+]1ccn(CC(=O)c2cccs2)c1 | -7 | 4 | 8 | -1 | 8 | -4
COc1ccc(NC(=O)Nc2ccc3c(c2)C(=O)N([C@H](C)CO)C[C@H](C)[C@H](CN(C)Cc2ccc(C(F)(F)F)cc2)OCCCC[C@H](C)O3)cc1 | 4 | / | 99* | -5 | -3 | 64*[16.7 µM]
CN(C)S(=O)(=O)c1cc(NC(=O)CSc2nn(-c3ccc(Cl)cc3)c(=S)s2)ccc1Cl | 1 | -8 | 25 | / | / | 133*
CCN1CCN(CCNC(=O)c2ccc3nc(-c4cccc(C)c4)c(-c4cccc(C)c4)nc3c2)CC1 | -5 | -6 | 7 | 28* | 21 | 5
Cc1cccc(C)c1-n1nnnc1C(c1ccnc2ccccc12)N(CCC#N)Cc1ccccc1 (stereo not drawn) | -6 | / | 8 | -1 | 7 | 7
O=C(OCn1ncc(Cl)c(Cl)c1=O)c1ccc(C(F)(F)F)cc1 | / | 31* | / | / | / | i
CO[C@H]1CN(C)C(=O)c2ccc(NS(C)(=O)=O)cc2OC[C@H](C)N(Cc2cccnc2)C[C@H]1C | 9 | / | / | 1 | -1 | /
Cc1ccccc1-c1cnc2c(c1)C(=O)N([C@H](C)CO)C[C@H](C)[C@@H](CN(C)C(=O)c1ccc(F)cc1)O2 | 7 | / | / | -3 | -3 | 29[16.7 µM]
CN(C)c1ccc(C2C3CCCc4ccccc4C3=NN2C)cc1 (stereo not drawn) | 1 | -4 | -69 | 30* | -61 | -40
Nc1c(C(=O)OCC(=O)NCc2ccccc2)[nH]c(=O)[nH]c1=O | -8 | 1 | 1 | 38* | 6 | -6
COc1ccc(S(=O)(=O)n2ccc(-c3ccc(OCCN(C)c4ccccn4)cc3)n2)cc1 | -3 | -5 | 28 | / | / | 75*
CC(=O)Nc1c(Br)cc2c(c1Br)C(=O)c1ccccc1-2 | 0 | 5 | -3 | -2 | -3 | 9
CCCCN(C(=O)c1cc(S(=O)(=O)N2CCOCC2)ccc1Cl)c1c(N)n(CC(C)C)c(=O)[nH]c1=O | -2 | 2 | 3 | 6 | 11 | 59*
O=C(C[C@H]1CC[C@H](NC(=O)c2cccc(F)c2)[C@H](CO)O1)NCc1ccc(Oc2ccccc2)cc1 | / | / | 31 | 0 | 16 | 31[16.7 µM]
CCNC(=O)C[C@@H]1CC[C@H]2[C@@H](COC[C@@H](O)CN2C(=O)C2CC2)O1 | -9 | / | -1 | -2 | -22 | /
CN1CC(c2ccccc2)C2(SC(=S)N(Cc3ccco3)C2=O)C12C(=O)Nc1ccccc12 (stereo not drawn) | / | -7 | / | / | / | 77*
CC(C)(C)CC(C)(C)c1ccc(OCCOCC[N+](C)(C)Cc2ccccc2)cc1 | 1 | 9 | 78* | 51* | 25 | 4
C[C@H]1CCCCO[C@@H](CN(C)Cc2ccc(C(F)(F)F)cc2)[C@@H](C)CN([C@@H](C)CO)C(=O)c2cc(NC(=O)Cc3ccccc3)ccc2O1 | / | / | 82* | / | 13 | 75*[16.7 µM]
COc1ccc(NC(=O)Nc2ccc3c(c2)C(=O)N([C@@H](C)CO)C[C@@H](C)[C@H](CN(C)Cc2ccc(C(F)(F)F)cc2)OCCCC[C@@H](C)O3)cc1 | -14 | / | 64* | -2 | 0 | ?
SMILES | FN deposition inh | Glyco luc inh | PAX8 reporter | MLL AF4-AF9 inh | EWS-Fli block | Env fusion inh
CN1C(=O)c2cc(NS(=O)(=O)c3ccc(F)cc3)ccc2OC[C@H]2O[C@@H](CC(=O)NCC(F)(F)F)CC[C@H]21 | -6 | / | -7 | -1 | 9 | /
O=C(Nc1cccc(F)c1)N[C@@H]1CC[C@@H](CCNS(=O)(=O)c2cccc(Cl)c2)O[C@H]1CO | / | / | -5 | 3 | -2 | 10[16.7 µM]
Cc1ccc2cc(C#N)c(NCCNC(=O)C3CC3)nc2c1C | 4 | -2 | 18 | / | / | 113*
Cc1ccc(S(=O)(=O)N(C)C[C@@H]2Oc3cc(C4=CCCC4)ccc3S(=O)(=O)N([C@H](C)CO)C[C@@H]2C)cc1 | / | / | 67* | 0 | 6 | 46[16.7 µM]
CCCc1nnc(NC(=O)c2nc(S(=O)(=O)Cc3cccc(C)c3)ncc2Cl)s1 | 24 | 12 | -7 | -18 | / | -5
O=C(Nc1nc2ccc(C(=O)N3CCCCC3)cc2s1)C1CCCCC1 | / | 5 | -26 | -1 | 54* | 3
COc1ccccc1NC(=O)Nc1ccc2c(c1)C(=O)N(C)C[C@@H](OC)[C@H](C)CN[C@@H](C)CO2 | / | / | 5 | 1 | 5 | -23[16.7 µM]
CC1CCN(C(=O)c2cc3nc(-c4ccccc4)cc(-c4ccccc4)n3n2)CC1 | 13 | -5 | / | / | / | 77*
Cc1cccc(NC(=O)CN2C(=O)C3CC=CCC3C2=O)c1C (stereo not drawn) | 4 | 2 | -9 | -1 | -4 | 22
COc1ccc2c3c(n(C)c2c1)[C@H](CO)N(C(=O)CN(C)C)CC31CCN(Cc2nccs2)CC1 | / | / | / | 1 | 0 | /
CCCNC(=O)N1CC2(C1)CN(C(=O)CC1CC1)[C@@H](CO)c1c2c2ccc(OC)cc2n1C | / | / | / | -5 | -8 | /
COc1ccc(NC(=O)Nc2ccc3c(c2)C(=O)N([C@H](C)CO)C[C@@H](C)[C@@H](CN(C)S(C)(=O)=O)O3)cc1 | -1 | / | / | -4 | 5 | /
COc1ccc2c3c(n(C)c2c1)[C@H](CO)N(C(=O)Cc1ccccn1)CC31CN(CC2CCCCC2)C1 | -8 | / | 16 | 26* | -8 | /
C[C@@H]1CCCCO[C@H](CN(C)C(=O)NC2CCCCC2)[C@@H](C)CN([C@@H](C)CO)C(=O)c2cc(NC(=O)Nc3ccc(C(F)(F)F)cc3)ccc2O1 | / | / | 93* | 3 | 9 | 39[16.7 µM]
C[C@@]12C(=O)N(Cc3ccccc3)CC(=O)N1[C@H]1c3ccccc3OC[C@@H]1[C@@H]2c1ccccc1 | 1 | 0 | -2 | 2 | 2 | 104*
O=C(C[C@@H]1C[C@@H]2c3cc(NC(=O)c4cccnc4)ccc3O[C@@H]2[C@@H](CO)O1)NCC1CC1 | -1 | / | -22 | -1 | 1 | 1[16.7 µM]
